From ChEMBL document CHEMBL4622930, “Synthesis and biological evaluation of novel isothiazoloquinoline quinone analogues” (Bioorg Med Chem Lett, 2020)

What was measured:
[1] = biological target: NAD(P)H dehydrogenase [quinone] 1 (Homo sapiens) (UniProt P15559); test: Substrate activity at human NQO1 assessed as amount of NADH oxidation assessed per umol NQO1
How it was run: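 Quinones at 20 μM coincubated with NADH with and without human NQO1. Rate of NADH oxidation measured.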

A549 [2] = test: Antiproliferative activity against human A549 cells assessed as reduction in cell viability measured after 48 hrs MTT assay; format: functional, cell-based; settings: A549, 48 h
How it was run: (§1)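 Cells (MDA-MB-231, MCF-7, MCF-10A, HT-29, A549) exposed to compounds for 48 h, then viability read by MTT. IC50 is the concentration giving 50% inhibition of viability. Means ± SD of three independent experiments.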

HT-29 = test: Antiproliferative activity against human HT-29 cells assessed as reduction in cell viability measured after 48 hrs MTT assay; format: functional, cell-based; settings: HT-29, 48 h; how it was run: as §1
MDA-MB-231 [3] = test: Antiproliferative activity against human MDA-MB-231 cells assessed as reduction in cell viability measured after 48 hrs MTT assay; format: functional, cell-based; settings: MDA-MB-231, 48 h; how it was run: as §1
MCF7 = test: Antiproliferative activity against human MCF7 cells assessed as reduction in cell viability measured after 48 hrs MTT assay; format: functional, cell-based; settings: MCF7, 48 h; how it was run: as §1
MCF-10A = test: Cytotoxicity against human MCF10A cells assessed as reduction in cell viability measured after 48 hrs MTT assay; format: cell-based; how it was run: as §1
A549 [4] = test: Induction of apoptosis in human A549 cells assessed as live cells at 2 uM measured after 24 hrs by annexinV-FITC/propidium iodide staining based flow cytometry (reference value: 95.5 %); format: functional
A549 [5] = test: Induction of apoptosis in human A549 cells assessed as late apoptotic cells at 2 uM measured after 24 hrs by annexinV-FITC/propidium iodide staining based flow cytometry (reference value: 3.70 %); format: functional
A549 [6] = test: Induction of apoptosis in human A549 cells assessed as necrotic cells at 2 uM measured after 24 hrs by annexinV-FITC/propidium iodide staining based flow cytometry (reference value: 0.54 %); format: functional
A549 [7] = test: Induction of apoptosis in human A549 cells assessed as early apoptotic cells at 2 uM measured after 24 hrs by annexinV-FITC/propidium iodide staining based flow cytometry (reference value: 0.25 %); format: functional
A549 [8] = test: Induction of ROS generation in human A549 cells at 2 uM measured after 24 hrs by DCFH-DA probe based flow cytometry (reference value: 4.92 %); format: functional
A549 [9] = test: Potency index, ratio of BBI608 activity to test compound activity for induction of apoptosis in human A549 cells measured after 24 hrs by annexinV-FITC/propidium iodide staining based flow cytometry; format: functional
How it was run: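 A549 cells given test compound or BBI608, each at 2 μM, for 24 h, then stained with Annexin V-FITC/propidium iodide for 15 min. Apoptosis rate by flow cytometry; the ratio compares rates at the same concentration.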

[10] = biological target: Signal transducer and activator of transcription 3 (Homo sapiens) (UniProt P40763); test: Inhibition of STAT3 phosphorylation in human MDA-MB-231 cells measured after 2 hrs by Western blot analysis; format: cell-based
How it was run: (§2)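 MDA-MB-231 cells incubated for 2 h with test compound at 2, 4 or 8 μM, or with DMSO vehicle. Phospho-STAT3 and total STAT3 detected by western blot.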

MDA-MB-231 [11] = test: Effect on total STAT3 level in human MDA-MB-231 cells at 2 to 8 uM measured after 2 hrs by Western blot analysis; format: cell-based; settings: mda-mb-231, 2 h; how it was run: as §2
A549 [12] = test: Induction of apoptosis in human A549 cells assessed as early apoptotic cells at 1 uM measured after 24 hrs by annexinV-FITC/propidium iodide staining based flow cytometry (reference value: 0.25 %); format: functional
A549 [13] = test: Induction of apoptosis in human A549 cells measured after 24 hrs by annexinV-FITC/propidium iodide staining based flow cytometry; format: functional, cell-based
A549 [14] = test: Induction of ROS generation in human A549 cells at 2 uM measured after 24 hrs by DCFH-DA probe based flow cytometry relative to BBI608; format: functional
A549 [15] = test: Induction of apoptosis in human A549 cells assessed as live cells at 1 uM measured after 24 hrs by annexinV-FITC/propidium iodide staining based flow cytometry (reference value: 95.5 %); format: functional
A549 [16] = test: Induction of apoptosis in human A549 cells assessed as late apoptotic cells at 1 uM measured after 24 hrs by annexinV-FITC/propidium iodide staining based flow cytometry (reference value: 3.70 %); format: functional
A549 [17] = test: Induction of apoptosis in human A549 cells assessed as necrotic cells at 1 uM measured after 24 hrs by annexinV-FITC/propidium iodide staining based flow cytometry (reference value: 0.54 %); format: functional

Chain of NAD(P)H dehydrogenase [quinone] 1 (Homo sapiens) (P15559 whole entry): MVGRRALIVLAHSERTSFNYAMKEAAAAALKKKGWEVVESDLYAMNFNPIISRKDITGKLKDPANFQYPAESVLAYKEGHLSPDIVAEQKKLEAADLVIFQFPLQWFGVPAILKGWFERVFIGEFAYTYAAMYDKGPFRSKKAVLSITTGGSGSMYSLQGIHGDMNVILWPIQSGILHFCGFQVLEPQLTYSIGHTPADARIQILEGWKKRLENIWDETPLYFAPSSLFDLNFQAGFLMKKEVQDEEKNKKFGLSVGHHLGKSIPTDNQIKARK
Chain of Signal transducer and activator of transcription 3 (Homo sapiens) (P40763 whole entry): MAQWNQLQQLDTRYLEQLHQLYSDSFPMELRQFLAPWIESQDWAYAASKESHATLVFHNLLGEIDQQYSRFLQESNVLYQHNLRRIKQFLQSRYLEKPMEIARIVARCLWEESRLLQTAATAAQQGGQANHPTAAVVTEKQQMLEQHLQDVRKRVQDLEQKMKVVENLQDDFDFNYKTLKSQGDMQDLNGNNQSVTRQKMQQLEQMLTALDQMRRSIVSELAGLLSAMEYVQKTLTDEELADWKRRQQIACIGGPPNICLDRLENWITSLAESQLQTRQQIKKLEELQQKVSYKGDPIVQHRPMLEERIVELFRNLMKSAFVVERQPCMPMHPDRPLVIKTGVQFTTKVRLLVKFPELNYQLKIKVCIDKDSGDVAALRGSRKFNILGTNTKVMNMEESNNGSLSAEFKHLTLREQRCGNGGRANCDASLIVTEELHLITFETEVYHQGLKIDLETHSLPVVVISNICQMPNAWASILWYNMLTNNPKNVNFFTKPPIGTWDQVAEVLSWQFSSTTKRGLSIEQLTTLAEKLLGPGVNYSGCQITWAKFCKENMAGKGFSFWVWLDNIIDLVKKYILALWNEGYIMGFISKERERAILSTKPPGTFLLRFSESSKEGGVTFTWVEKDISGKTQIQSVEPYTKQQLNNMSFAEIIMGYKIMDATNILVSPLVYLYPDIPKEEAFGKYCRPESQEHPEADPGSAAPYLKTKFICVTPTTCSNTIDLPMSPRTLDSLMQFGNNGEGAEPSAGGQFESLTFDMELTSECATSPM

| Activity [1] [µmol/min] | IC50 (A549 [2]) [nM] | IC50 (HT-29) [nM] | IC50 (MDA-MB-231 [3]) [nM] | IC50 (MCF7) [nM] | inhibition [10] | SMILES | IC50 (MCF-10A) [nM] | Activity (A549 [4]) [%] | Activity (A549 [5]) [%] | Activity (A549 [6]) [%] | Activity (A549 [7]) [%] | Activity (A549 [8]) [%] | Ratio (A549 [9]) | Activity (MDA-MB-231 [11]) | Activity (A549 [12]) [%] | Activity (A549 [13]) | Ratio (A549 [14]) | Activity (A549 [15]) [%] | Activity (A549 [16]) [%] | Activity (A549 [17]) [%] |
| --- | --- | --- | --- | --- | --- | --- | --- | --- | --- | --- | --- | --- | --- | --- | --- | --- | --- | --- | --- | --- |
| 112 | 2830 | 3800 | 5810 | 3310 | – | CCc1nsc2c1C(=O)c1cccc(O)c1C2=O | 3020 | – | – | – | – | – | – | – | – | – | – | – | – | – |
| 122 | 1960 | 1620 | 1670 | 920 | – | Cc1nsc2c1C(=O)c1c(O)cccc1C2=O | 920 | – | – | – | – | – | – | – | – | – | – | – | – | – |
| 38.9 | 4800 | 3880 | 1460 | 1410 | – | COc1ccc(-c2nsc3c2C(=O)c2cccc(O)c2C3=O)cc1 | 1510 | – | – | – | – | – | – | – | – | – | – | – | – | – |
| 14.6 | > 40000 | 28800 | 22000 | 12100 | – | COc1cccc2c1C(=O)c1snc(-c3ccccc3)c1C2=O | 24600 | – | – | – | – | – | – | – | – | – | – | – | – | – |
| 180 | 1690 | 3030 | 230 | 640 | – | Cc1nsc2c1C(=O)c1cccnc1C2=O | 880 | – | – | – | – | – | – | – | – | – | – | – | – | – |
| 170 | 6690 | 140 | 1290 | 630 | – | CC(=O)c1cc2c(o1)C(=O)c1ccccc1C2=O [NAPABUCASIN] | 540 | 94.4 | 4.98 | 0.45 | 0.16 | 23.5 | – | – | – | – | – | – | – | – |
| 68 | 1710 | 2670 | 1650 | 4090 | – | Cc1nsc2c1C(=O)c1ccccc1C2=O | 1110 | – | – | – | – | – | – | – | – | – | – | – | – | – |
| 175 | 1350 | 2030 | 660 | 460 | – | O=C1c2cccnc2C(=O)c2c(-c3ccccc3)nsc21 | 170 | – | – | – | – | – | – | – | – | – | – | – | – | – |
| 122 | 700 | 2920 | 2590 | 2340 | – | CCc1nsc2c1C(=O)c1ccccc1C2=O | 1130 | – | – | – | – | – | – | – | – | – | – | – | – | – |
| 8.75 | > 40000 | > 40000 | > 40000 | > 40000 | – | COc1ccc(-c2nsc3c2C(=O)c2c(OC)cccc2C3=O)cc1 | > 40000 | – | – | – | – | 7.19 | – | – | – | – | – | – | – | – |
| 5.59 | 27500 | 18800 | 10300 | > 40000 | – | O=C1c2ccccc2C(=O)c2c(-c3ccccc3)nsc21 | 17600 | – | – | – | – | – | – | – | – | – | – | – | – | – |
| 18 | > 40000 | > 40000 | > 40000 | > 40000 | – | COc1ccc(-c2nsc3c2C(=O)c2cccc(OC)c2C3=O)cc1 | > 40000 | – | – | – | – | – | – | – | – | – | – | – | – | – |
| 122 | 1360 | 1410 | 2670 | 1580 | – | Cc1nsc2c1C(=O)c1cccc(O)c1C2=O | 1370 | – | – | – | – | – | – | – | – | – | – | – | – | – |
| 97.2 | 1380 | 1660 | 2720 | 710 | – | CCc1nsc2c1C(=O)c1c(O)cccc1C2=O | 3060 | – | – | – | – | – | – | – | – | – | – | – | – | – |
| 7.29 | > 40000 | 36800 | 35200 | 37500 | – | COc1ccc(-c2nsc3c2C(=O)c2ccccc2C3=O)cc1 | 29300 | – | – | – | – | – | – | – | – | – | – | – | – | – |
| 219 | 3280 | 1520 | 260 | 310 | Dose-dependent effect | Cc1nsc2c1C(=O)c1ncccc1C2=O | 130 | 84.8 | 13.4 | 1.49 | 0.33 | 57.5 | 2.5 | Non-Toxic | 0.17 | Dose-dependent effect | 3 | 92.7 | 6.53 | 0.59 |
| 28.4 | 1510 | 2060 | 340 | 1110 | – | CCc1nsc2c1C(=O)c1cccnc1C2=O | 590 | – | – | – | – | – | – | – | – | – | – | – | – | – |
| 174 | 810 | 1200 | 400 | 260 | – | O=C1c2ncccc2C(=O)c2c(-c3ccccc3)nsc21 | 880 | – | – | – | – | – | – | – | – | – | – | – | – | – |
| 209 | 2770 | 40000 | 730 | 1820 | – | COc1ccc(-c2nsc3c2C(=O)c2cccnc2C3=O)cc1 | 1960 | – | – | – | – | – | – | – | – | – | – | – | – | – |
| 91.8 | 1380 | 910 | 1530 | 360 | – | CCc1nsc2c1C(=O)c1ncccc1C2=O | 170 | – | – | – | – | – | – | – | – | – | – | – | – | – |
